Measured values reported in ChEMBL document CHEMBL1158998, “Studies on iridoids of tissue cultures of Penstemon serrulatus: isolation and their antiproliferative properties” (J Nat Prod, 1992).

Legend:
[1] = Antiproliferative activity against BALB/c mouse splenocytes assessed as inhibition of [3H]thymidine incorporation into DNA at 1 uM after 24 hrs […] relative to control; assay type: cell-based, Splenocyte
Procedure, shortened: (§1)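 Spleens from male BALB/c mice (5–6 weeks) were teased into single cells in RPMI-1640 with 20 mM Hepes (pH 7.35) and checked by trypan blue. After 30 min preincubation, 10^6 cells/ml were held in medium with 15% FCS, with compound dissolved in medium. Incubation was at 37° in air-CO₂ (95:5). [³H]-thymidine (2 μCi/ml) was added after 1 h and the run stopped 24 h later. Read-out is cpm/10^6 cells; % inhibition = [1 − cpm treated/cpm control]×100; Student's t-test.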

[2] = Antiproliferative activity against Syrian hamster hepatoma cells assessed as inhibition of [3H]thymidine incorporation into DNA at 100 uM after 24 hrs […] relative to control; assay type: functional; conditions: Mesocricetus auratus
Procedure, shortened: (§2)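 Hepatoma was raised in Syrian hamsters by s.c. Kirkman-Robbins hepatoma pulp. Tumour cells were freed mechanically and with 0.4% collagenase plus 0.2% trypsin (>95% viable). After 30 min preincubation, 0.5×10^6 cells/ml were held in RPMI-1640 with 15% FCS and compound in medium at 37°, air-CO₂ (95:5). [³H]-thymidine (2 μCi/ml) was added at 1 h and incubation ended 24 h later. Read-out is cpm/10^6 cells; % inhibition vs control; Student's t-test.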

[3] = Antiproliferative activity against BALB/c mouse splenocytes assessed as inhibition of [3H]thymidine incorporation into DNA at 100 uM after 24 hrs […] relative to control; assay type: cell-based, Splenocyte; procedure, shortened: as §1
[4] = Antiproliferative activity against BALB/c mouse splenocytes assessed as inhibition of [3H]thymidine incorporation into DNA at 10 uM after 24 hrs […] relative to control; assay type: cell-based, Splenocyte; procedure, shortened: as §1
[5] = Antiproliferative activity against Syrian hamster hepatoma cells assessed as inhibition of [3H]thymidine incorporation into DNA at 10 uM after 24 hrs […] relative to control; assay type: functional; conditions: Mesocricetus auratus; procedure, shortened: as §2

Row | Structure (SMILES) | inhibition at 24 h, 1 µM [1] [%] | inhibition at 100 µM [2] [%] | inhibition at 24 h, 100 µM [3] [%] | inhibition at 24 h, 10 µM [4] [%] | inhibition at 10 µM [5] [%]
1 | CC(C)CC(=O)O[C@@H]1OC=C(CO[C@@H]2O[C@H](CO)[C@@H](O)[C@H](O)[C@H]2O)[C@@H]2CC=C(CO)[C@@H]12 | 4 | 69 | 59 | 24 | 12
2 | C=C1[C@H]2[C@H](OC(=O)CC(C)C)OC=C(CO[C@@H]3O[C@H](CO)[C@@H](O)[C@H](O)[C@H]3O)[C@@H]2C[C@@H]1O | 9 | 75 | 45 | 16 | 18
3 | CC(C)CC(=O)O[C@@H]1OC=C(CO)[C@@H]2CC=C(CO)[C@@H]12 | 15 |  | 60 | 25 | 
